Rows were chosen to be rich in hits. Some 4.6% of all compounds tested hit in one or more screens of this group.
TAAR1 antag: antagonists of human TAAR1; Q96RJ0; CHO RD-HGA16 TAAR1, Fluo-8 calcium fluorescence, antagonist; inhibition, % at 3 µM; 1.5% of 360,000 active;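 active = inhibition above a per-plate cutoff, the mean inhibition of test compounds on that plate plus 3 SD, cut at about 49% in these data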
Target sequence (Q96RJ0 whole entry, looked up): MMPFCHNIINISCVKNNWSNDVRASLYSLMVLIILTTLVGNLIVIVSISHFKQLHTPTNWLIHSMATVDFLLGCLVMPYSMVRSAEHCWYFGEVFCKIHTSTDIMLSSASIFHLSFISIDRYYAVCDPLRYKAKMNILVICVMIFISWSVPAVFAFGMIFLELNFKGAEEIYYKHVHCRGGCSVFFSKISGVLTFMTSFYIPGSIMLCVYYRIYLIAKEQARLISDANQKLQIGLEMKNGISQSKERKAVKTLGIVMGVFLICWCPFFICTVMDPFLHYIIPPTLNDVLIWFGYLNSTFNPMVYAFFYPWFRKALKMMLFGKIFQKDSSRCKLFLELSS
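System: CHO RD-HGA16 cells bearing hTAAR1. Reagent: EC80 β-phenethylamine stimulus. Schedule: seeding 17-24 h prior, 75-min 37 °C, 30-min RT dye loading. Signal: Fluo-8 intracellular calcium dye fluorescence, real-time kinetic reads. Read-out: % inhibition from peak post-agonist over basal fluorescence ratio. Benchmarks: vehicle wells and EC80 agonist wells. Replicates: n of 1.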
OX1R antag-1: blocks the human orexin 1 receptor. O43613. OX1R-expressing cells, FRET antagonist read-out. inhibition, % at 6.6 µM. 1.8% of 330,000 active; in the data active = inhibition mostly above about 38%, no sharp cut-off; inactive = mostly below about 40%
Target sequence (O43613 whole entry, looked up): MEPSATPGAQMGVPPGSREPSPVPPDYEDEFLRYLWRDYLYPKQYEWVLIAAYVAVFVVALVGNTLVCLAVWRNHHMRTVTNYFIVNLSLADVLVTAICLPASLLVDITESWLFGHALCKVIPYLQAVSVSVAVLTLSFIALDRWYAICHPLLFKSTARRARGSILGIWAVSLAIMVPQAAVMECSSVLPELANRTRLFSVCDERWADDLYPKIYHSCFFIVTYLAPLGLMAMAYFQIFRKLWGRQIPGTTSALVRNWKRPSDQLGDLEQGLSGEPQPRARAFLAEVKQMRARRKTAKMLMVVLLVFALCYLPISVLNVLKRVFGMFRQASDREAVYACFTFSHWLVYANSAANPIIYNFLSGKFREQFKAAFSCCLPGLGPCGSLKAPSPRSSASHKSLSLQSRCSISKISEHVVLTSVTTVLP
CHO parental Ca: counter-screen: ATP calcium response change in parental CHO cells; parental CHO-K1, ATP-induced calcium, Fluo-8 fluorescence; inhibition, % at 5.6 µM; 0.63% of 330,000 active; AID 463079;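 active = inhibition above that plate's mean sample inhibition plus 3 SD, cut at about 26% in these data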
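material = parental CHO cells | also added = ATP as calcium-mobilizing challenge | dosing = single point at 5.6 µM | detection = intracellular calcium via Fluo-8 no-wash fluorescent dye | read-out = % inhibition | benchmarks = low control ATP plus DMSO, high control DMSO only | repeats = one well per compound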
OX1R antag-2: blocks the human orexin 1 receptor; 0.43% of 330,000 active; inhibition, % at 5 µM; CHO/OX1R cells, Fluo-8 calcium fluorescence, orexin A; O43613;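 active = inhibition above its plate's threshold, mean inhibition of all tested compounds on the plate plus 3 SD, cut at about 37% in these data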
TAAR1 ag: human TAAR1 agonism; Q96RJ0; CHO RD-HGA16 TAAR1, Fluo-8 calcium fluorescence; vehicle wells 0%, saturating PEA agonist 100%; activation, % at 3 µM; 0.99% of 360,000 active;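 active = activation above the mean activation of all test compounds in the run plus 3 SD, cut at about 38% in these data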
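Test system: RD-HGA16 (CHO) cells co-expressing Gα16 and hTAAR1 | Doses: Single dose, 3 µM | Schedule: 17-24 h seeding, 75 min 37 °C dye, 30 min RT | Evaluation: % activation from peak over basal fluorescence ratio, DMSO-to-PEA scaled | Technique: Kinetic Fluo-8 calcium fluorescence | Benchmarks: Low control DMSO, high control PEA (EC100)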
GPR7 antag: antagonists of human GPR7 (neuropeptides B/W receptor 1); inhibition, % at 4.4 µM; 1.1% of 290,000 active; AID 1861; P48145; GPR7-expressing cells, fluorescence antagonist assay; in the data active = inhibition above about 16%, passing the limit was not always enough;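 also: cells stimulated with the agonist NPW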
Each line names hits and unclear results; the compound was inactive in the other large screens.

O=C(NCC(Cl)c1ccc2ccccc2c1)c1c(F)cccc1F (centres undefined)	none
Cc1ccc(Cl)cc1N1CCN(C(=O)c2ccc(NS(=O)(=O)c3c(C)noc3C)cc2)CC1	CHO parental Ca 44
CCSCCOC(=O)C1=C(C)NC2=C(C(=O)CCC2)C1c1coc2ccccc2c1=O (centres undefined)	none
COc1ccc(N2CCN(c3oc(Cc4ccccc4)nc3C#N)CC2)cc1	none
COc1ccc(O)c(/C=N/n2c(-c3ccco3)csc2=Nc2cccnc2)c1	TAAR1 antag 49
COc1cccc(CNC(=O)c2ccc(S(=O)(=O)N3CCCC3)cc2)c1	none
O=C(NCC1COc2ccccc2O1)C1CCCN(S(=O)(=O)c2cccc3cccnc23)C1 (centres undefined)	OX1R antag-1 55.8
CCc1nc2ccc(C(=O)Nc3cccc(NS(C)(=O)=O)c3)cn2c1N(CC)CCOC	none (no result: OX1R antag-1, CHO parental Ca, OX1R antag-2, GPR7 antag)
O=C(CSc1nnc(Cc2ccccc2)o1)Nc1ccc2c(c1)OCO2	none
NS(=O)(=O)c1ccc(CCNC(=O)COC(=O)/C=C/c2cc(Br)ccc2F)cc1	none (no result: GPR7 antag)
COc1ccc(CCNC(=O)c2noc(C(C)C)c2[N+](=O)[O-])cc1OC	none
Cc1cc(=O)oc2cc(NC(=O)c3c(Cl)cnn3C)ccc12	OX1R antag-1 61
O=C1CCCN2N=C(SCC(=O)Nc3ccc(Cl)cc3)SC2=N1	TAAR1 ag 39
CCN(CC)C(=O)c1cccc2nc3ccccc3nc12	OX1R antag-1 72
Nc1nc(Nc2ccccc2)nc(NCc2ccco2)c1[N+](=O)[O-]	none
CC1=NOC(=O)/C1=C\c1ccc(-c2ccc(Br)cc2)o1	TAAR1 antag 67.4 (no result: OX1R antag-1, CHO parental Ca, OX1R antag-2)
CC(Sc1ncn[nH]1)C(=O)NCc1ccccc1 (centres undefined)	none
CCOC(=O)N1CCC(NC(=O)CCC(=O)N2CCOc3ccc(C)cc32)CC1	none
O=C(NNc1c(Cl)cc(Cl)cc1Cl)c1cccc([N+](=O)[O-])c1	CHO parental Ca 48
Oc1ccc(C[C@@H]2CNCCN2CCCCC2CCCCC2)cc1	TAAR1 ag 43.0 (no result: GPR7 antag)
CCOC(=O)[C@H]1[C@H]2COc3ccc(Br)cc3[C@H]2N2C(=O)CNC(=O)[C@@]12C	none (no result: GPR7 antag)
CC(C)N1CCC2(CC1)N=C(c1ccc3c(c1)OCO3)CC(c1cc(Cl)ccc1O)N2 (centres undefined)	OX1R antag-1 87.1, OX1R antag-2 67.7
CN(Cc1ccccc1NS(=O)(=O)c1ccc2ccccc2c1)C1CCCCC1	none
O=C(NC12CC3CC(CC(C3)C1)C2)N1CCC(n2nnc3ccccc32)CC1	none
O=c1ccc(-c2ccccc2)nn1Cc1ccccc1F	none (no result: OX1R antag-1, CHO parental Ca, OX1R antag-2)
O=C(Nc1ccc(Cl)cc1)Nc1ccc(Cl)c(Cl)c1	TAAR1 antag 66, OX1R antag-1 43, CHO parental Ca 79, OX1R antag-2 84 (no result: GPR7 antag)
COc1ccccc1C(=O)Nc1ccc2c3c(cccc13)CC2	OX1R antag-1 60.7
O=C(Cn1cccn1)N1CCCC(Nc2ccc(F)c(F)c2)C1 (centres undefined)	none
O=S(=O)(NCc1csc(-c2ccccc2)n1)c1ccc(Cl)s1	none
C[C@@H](NC(=O)c1ncn2c1c(=O)[nH]c1ccc(Br)cc12)c1ccccc1	none (no result: OX1R antag-1, CHO parental Ca, OX1R antag-2, GPR7 antag)
Cc1nonc1C(=O)N/N=C/c1ccncc1	none
COc1ccc(S(=O)(=O)N2CCCC2CNC(=O)c2cccc(OC)c2)cc1 (centres undefined)	OX1R antag-1 42.9 (no result: GPR7 antag)
CC(=O)c1c(C)[nH]c(C(=O)OCC(=O)Nc2ccc(C)cc2[N+](=O)[O-])c1C	CHO parental Ca 45.3
CCn1nc(C)cc1-c1nnc(Sc2ncc([N+](=O)[O-])s2)n1C	OX1R antag-1 52
Cc1ccc(NC(=O)CSc2cccc[n+]2[O-])c([N+](=O)[O-])c1	OX1R antag-1 69
N#Cc1ccccc1Sc1ccccc1C(=O)Nc1ccc2ccccc2c1	OX1R antag-1 58.2
O=C(OCc1cc(=O)n2c(n1)sc1ccccc12)c1ccc(O)cc1O	OX1R antag-1 63
CCCn1c(SCC(=O)Nc2cccc(F)c2)nc(O)cc1=O	CHO parental Ca 40, OX1R antag-2 79 (no result: GPR7 antag)
CC1CCCC(C)N1C(=O)Cn1cnc2cc([N+](=O)[O-])ccc2c1=O (centres undefined)	OX1R antag-1 114.0
CC1=C(C(=O)N(C(C)C)C(C)C)CC(CC(=O)NCCN2CCOCC2)C(=O)N1CCC1=CCCCC1 (centres undefined)	none (no result: OX1R antag-1, CHO parental Ca, OX1R antag-2, GPR7 antag)
CC1CCC2(CC1)NC(=O)N(CC(=O)NC(=O)Nc1ccc3c(c1)OCCO3)C2=O (centres undefined)	GPR7 antag 20
COc1cc(CCc2ccccc2)c(C(=O)O)c(O)c1C/C=C(/C)CCC=C(C)C	TAAR1 antag 53, CHO parental Ca 46 (no result: GPR7 antag)
O=C(NC(=S)NNC(=O)c1ccco1)c1ccccc1	none
COc1ccc(-c2oc3c(c2C#CC2(O)CCCCC2)C(OC)CCC3)cc1 (centres undefined)	none (no result: OX1R antag-1, CHO parental Ca, OX1R antag-2, GPR7 antag)
CCCCCCCCCCCCCCCC[N+](C)(C)CCl	TAAR1 antag 63 (no result: OX1R antag-1, CHO parental Ca, OX1R antag-2, GPR7 antag)
O=C(CSc1cccc[n+]1[O-])Nc1ccc(Cl)cc1F	none (no result: GPR7 antag)
COc1ccc(NC(=O)N2CCN(c3ccc([N+](=O)[O-])cc3)CC2)cc1	none
CCN(CC)S(=O)(=O)c1c(OC)cc(C)c(Cl)c1C	none
O=C(c1nn2c(C(F)(F)F)cc(-c3ccc(F)cc3)nc2c1Cl)N1CCOCC1	none
COc1cc(/C=C/CN2CCC(C(=O)NC(c3ccc(F)cc3)c3ccc4ccccc4n3)CC2)ccc1OC(C)=O (centres undefined)	TAAR1 ag 49 (no result: OX1R antag-1, CHO parental Ca, OX1R antag-2, GPR7 antag)
CCN(CC)S(=O)(=O)c1ccc(N=NC2=C(O)CCCC2=O)cc1	OX1R antag-1 55
COc1ccc(/C=C2\SC(=S)N(CCCCCC(=O)Nc3cc(C)on3)C2=O)cc1OC	none
CC1(C(=O)NS(=O)(=O)c2ccccc2C(F)(F)F)CCN1C(=O)CC1CCCC1 (centres undefined)	none (no result: OX1R antag-1, CHO parental Ca, OX1R antag-2, GPR7 antag)
CN(Cc1nc2ccccc2c(=O)[nH]1)C(=O)c1ccccc1OCc1ccc(Cl)cc1	OX1R antag-1 56 (no result: GPR7 antag)
CCc1ccccc1NC(=O)NNC(=O)CCc1ccccc1	none
O=C(Nc1nccs1)c1ccc(-c2ccc(F)cc2)o1	none
CN1OC[C@@H]2CN(S(=O)(=O)c3ccccc3)[C@H](c3ccc(N4CCCCC4)cc3)C[C@@H]21	none (no result: OX1R antag-1, CHO parental Ca, OX1R antag-2, GPR7 antag)
COc1ccc(NC(=O)c2oc3ccccc3c2C)c(OC)c1	OX1R antag-1 53
COc1cc(/C=C/C(=O)NC(=O)c2ccccc2O)ccc1O	OX1R antag-1 67
O=C(COC(=O)CSc1ccc(F)cc1)NCC1CCCCC1	none
COc1ccc(CN(C)C(=O)C(Cc2ccccc2)NC(=O)c2ccccc2)cc1F (centres undefined)	TAAR1 antag 73 (no result: OX1R antag-1, CHO parental Ca, OX1R antag-2, GPR7 antag)
Cc1cccc(OCCSc2nc3ncnc(N)c3[nH]2)c1	GPR7 antag 16
